From ChEMBL document CHEMBL1139831, “The influence of modifications in imide fragment structure on 5-HT(1A) and 5-HT(7) receptor affinity and in vivo pharmacological properties of some new 1-(m-trifluoromethylphenyl)piperazines” (Bioorg Med Chem, 2007)
pKi: −log10 of the molar value.

Assays:
[1] = system: Mus musculus; experiment: Antidepressant activity in Swiss Albino mouse assessed as immobility time during final 4 mins of 6 mins session at 5 mg/kg administered 30 mins before the test by forced-swimming test; type: functional
Summary of the method: (§1)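 Male Albino Swiss mice (24–28 g), compound given ip in 1% aqueous Tween 80 (10 ml/kg), 30 min before test. Mouse placed singly in glass cylinder (25 cm high, 10 cm diameter) holding 6 cm water at 23–25 °C for 6 min; immobility (floating, only small head-keeping movements) timed over last 4 min. n = 9-10 per group; one-way ANOVA then Dunnett's test.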

[2] = system: Mus musculus; experiment: Effect on locomotor activity in Swiss Albino mouse assessed as number of crossings in 6 mins at 0.3 mg/kg administered 30 mins before the test; type: functional
Summary of the method: (§2)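 Male Albino Swiss mice given compound ip (1% Tween 80, 10 ml/kg) 30 min before placement singly in plastic cages in a multichannel photobeam activity monitor; ambulation crossings counted over the first 6 min and over a 30 min session. n = 9-10 per group; ANOVA then Dunnett's test.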

[3] = system: Mus musculus; experiment: Antidepressant activity in Swiss Albino mouse assessed as immobility time during final 4 mins of 6 mins session at 1.25 mg/kg administered 30 mins before the test by forced-swimming test; type: functional; summary of the method: as §1
[4] = system: Mus musculus; experiment: Anxiolytic activity in Swiss Albino mouse assessed as number of punished crossings for 60 secs at 1.25 mg/kg administered 30 mins before the test by four-plate test; type: functional
Summary of the method: (§3)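 Male Albino Swiss mice (24–28 g), compound suspended in 1% aqueous Tween 80, given ip (10 ml/kg). Mouse placed in box with four metal floor plates, 15 s exploration, then floor electrified (120 V, 0.5 s) at each plate-to-plate crossing, no new shock for 3 s. Punished crossings counted over 60 s. n = 9-10/group; one-way ANOVA then Dunnett's test.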

[5] = system: Mus musculus; experiment: Antidepressant activity in Swiss Albino mouse assessed as immobility time during final 4 mins of 6 mins session at 2.5 mg/kg administered 30 mins before the test by forced-swimming test; type: functional; summary of the method: as §1
[6] = biological target: 5-hydroxytryptamine receptor 7 (Homo sapiens, UniProt P34969); experiment: Displacement of [3H]5-CT from human 5HT7 expressed in HEK293 cells; type: cell-based
Summary of the method: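 HEK293 cells stably transfected with human 5-HT7(b) cDNA; membranes (10 µg protein) incubated 1 h at 37 °C in 50 mM Tris-HCl pH 7.4 with 4 mM MgCl2, 0.1 mM pargyline, 0.1% ascorbic acid, 0.5 nM [3H]-5-CT and 7–9 test concentrations in triplicate; 10 µM 5-HT defines nonspecific binding. GF/B filtration, scintillation counting; Ki via Cheng-Prusoff from ≥3 experiments.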

[7] = system: Mus musculus; experiment: Effect on locomotor activity in Swiss Albino mouse assessed as number of crossings in 6 mins at 1 mg/kg administered 30 mins before the test; type: functional; summary of the method: as §2
[8] = system: Mus musculus; experiment: Anxiolytic activity in Swiss Albino mouse assessed as number of punished crossings for 60 secs at 2.5 mg/kg administered 30 mins before the test by four-plate test; type: functional; summary of the method: as §3
[9] = system: Mus musculus; experiment: Anxiolytic activity in Swiss Albino mouse assessed as number of punished crossings for 60 secs at 5 mg/kg administered 30 mins before the test by four-plate test; type: functional
Summary of the method: (§4)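 Male Albino Swiss mice dosed ip (1% aqueous Tween 80, 10 ml/kg) 30 min beforehand. Opaque box floored with four metal plates; 15 s free exploration, then each plate-to-plate crossing triggers a 0.5 s, 120 V floor shock, with no new shock for 3 s if running continues. Punished crossings counted over 60 s; n = 9-10, ANOVA plus Dunnett's test.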

[10] = system: Mus musculus; experiment: Effect on locomotor activity in Swiss Albino mouse assessed as number of crossings in 30 mins at 0.3 mg/kg administered 30 mins before the test; type: functional; summary of the method: as §2
[11] = system: Mus musculus; experiment: Effect on locomotor activity in Swiss Albino mouse assessed as number of crossings in 30 mins at 1 mg/kg administered 30 mins before the test; type: functional; summary of the method: as §2
[12] = Displacement of [3H]prazosin from adrenergic alpha1 receptor in rat cortical membranes; type: cell membranes, Membrane
Summary of the method: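 Rat cortical membranes with [3H]-prazosin; phentolamine defines nonspecific binding. 7–9 drug concentrations in triplicate, at least three separate experiments; stopped by GF/B filtration with three ice-cold buffer washes, bound radioactivity by liquid scintillation counting; Ki from non-linear regression and Cheng-Prusoff equation.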

[13] = system: Mus musculus; experiment: Anxiolytic activity in Swiss Albino mouse assessed as number of punished crossings for 60 secs at 1 mg/kg administered 30 mins before the test by four-plate test; type: functional; summary of the method: as §4
[14] = system: Rattus norvegicus; experiment: Effect on lower lip retraction in Wistar rat at 0.1 mg/kg; type: functional
Summary of the method: (§5)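 Male Wistar rats (290–310 g) dosed ip in 1% Tween 80 (2 ml/kg), caged singly; lower lip retraction scored 15, 30 and 45 min after dosing as 0 (incisors not visible), 0.5 (partly) or 1 (completely visible), totals up to 3 per rat. n = 6 per group; one-way ANOVA followed by Dunnett's test.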

[15] = species on record: Mus musculus; details: Swiss Albino, 5 mg/kg
[16] = system: Rattus norvegicus; experiment: Effect on lower lip retraction in Wistar rat at 0.3 mg/kg; type: functional; summary of the method: as §5
[17] = species on record: Mus musculus; details: Swiss Albino, 5 mg/kg; remark: listed apart in the source
[18] = biological target: D(2) dopamine receptor (Rattus norvegicus, UniProt P61169); experiment: Displacement of [3H]spiperone from dopamine D2 receptor in rat striatal membranes; type: cell membranes, Membrane
Summary of the method: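 Competition binding on rat striatal membranes using [3H]-spiperone, butaclamol for nonspecific binding; filtration through GF/B filters and scintillation counting. Run at two compound concentrations, each in triplicate, and affinity expressed as estimated Ki.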

[19] = species on record: Mus musculus; details: Swiss Albino, 5 mg/kg; remark: listed apart in the source
[20] = system: Rattus norvegicus; experiment: Effect on 8-OH-DPAT-induced lower lip retraction in Wistar rat at 0.1 mg/kg; type: functional
[21] = system: Mus musculus; experiment: Anxiolytic activity in Swiss Albino mouse assessed as number of punished crossings for 60 secs at 0.3 mg/kg administered 30 mins before the test by four-plate test; type: functional; summary of the method: as §4
[22] = species on record: Mus musculus; details: Swiss Albino, 2.5 mg/kg
[23] = system: Rattus norvegicus; experiment: Effect on lower lip retraction in Wistar rat at 1 mg/kg; type: functional; summary of the method: as §5
[24] = species on record: Mus musculus; details: Swiss Albino, 2.5 mg/kg; remark: listed apart in the source
[25] = system: Mus musculus; experiment: Antidepressant activity in Swiss Albino mouse assessed as immobility time during final 4 mins of 6 mins session at 0.1 mg/kg administered 30 mins before the test by forced-swimming test; type: functional; summary of the method: as §1
[26] = species on record: Mus musculus; details: Swiss Albino, 5 mg/kg; remark: listed apart in the source
[27] = biological target: T1, 5-hydroxytryptamine receptor 1A (Rattus norvegicus, UniProt P19327); experiment: Displacement of [3H]8-OH-DPAT from 5HT1A in rat hippocampal membranes; type: cell membranes, Hippocampus, Membrane
T1 sequence (P19327 whole entry): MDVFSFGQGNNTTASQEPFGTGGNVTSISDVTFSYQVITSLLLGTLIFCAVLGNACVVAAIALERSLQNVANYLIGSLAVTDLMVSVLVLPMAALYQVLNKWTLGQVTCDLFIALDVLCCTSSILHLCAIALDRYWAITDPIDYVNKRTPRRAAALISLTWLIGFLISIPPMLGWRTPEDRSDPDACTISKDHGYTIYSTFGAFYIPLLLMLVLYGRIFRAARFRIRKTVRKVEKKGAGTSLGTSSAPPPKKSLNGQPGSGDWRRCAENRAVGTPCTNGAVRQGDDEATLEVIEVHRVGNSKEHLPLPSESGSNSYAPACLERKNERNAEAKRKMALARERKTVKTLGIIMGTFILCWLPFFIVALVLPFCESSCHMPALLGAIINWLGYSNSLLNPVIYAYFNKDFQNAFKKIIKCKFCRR
Summary of the method: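 Rat hippocampal membranes, [3H]-8-OH-DPAT as radioligand, 5-HT defining nonspecific binding. 7–9 drug concentrations run in triplicate, at least three separate experiments. Filtration through GF/B filters with three ice-cold buffer washes, scintillation counting. Ki from non-linear regression of binding isotherms via Cheng-Prusoff equation.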

[28] = system: Mus musculus; experiment: Antidepressant activity in Swiss Albino mouse assessed as immobility time during final 4 mins of 6 mins session at 1 mg/kg administered 30 mins before the test by forced-swimming test; type: functional; summary of the method: as §1
[29] = species on record: Mus musculus; details: Swiss Albino, 2.5 mg/kg; remark: listed apart in the source
[30] = system: Mus musculus; experiment: Antidepressant activity in Swiss Albino mouse assessed as immobility time during final 4 mins of 6 mins session at 0.3 mg/kg administered 30 mins before the test by forced-swimming test; type: functional; summary of the method: as §1
[31] = species on record: Mus musculus; details: Swiss Albino, 2.5 mg/kg; remark: listed apart in the source
[32] = species on record: Mus musculus; details: Swiss Albino, 5 mg/kg; remark: listed apart in the source
[33] = species on record: Mus musculus; details: Swiss Albino, 5 mg/kg; remark: listed apart in the source
[34] = system: Mus musculus; experiment: Effect on locomotor activity in Swiss Albino mouse assessed as number of crossings in 30 mins at 20 mg/kg administered 30 mins before the test; type: functional; summary of the method: as §2
[35] = system: Mus musculus; experiment: Antidepressant activity in Swiss Albino mouse assessed as immobility time during final 4 mins of 6 mins session at 10 mg/kg administered 30 mins before the test by forced-swimming test; type: functional; summary of the method: as §1
[36] = system: Mus musculus; experiment: Effect on locomotor activity in Swiss Albino mouse assessed as number of crossings in 30 mins at 10 mg/kg administered 30 mins before the test; type: functional; summary of the method: as §2
[37] = system: Mus musculus; experiment: Antidepressant activity in Swiss Albino mouse assessed as immobility time during final 4 mins of 6 mins session at 20 mg/kg administered 30 mins before the test by forced-swimming test; type: functional; summary of the method: as §1
[38] = system: Mus musculus; experiment: Effect on locomotor activity in Swiss Albino mouse assessed as number of crossings in 6 mins at 20 mg/kg administered 30 mins before the test; type: functional; summary of the method: as §2

5-hydroxytryptamine receptor 7, sequence (P34969 whole entry): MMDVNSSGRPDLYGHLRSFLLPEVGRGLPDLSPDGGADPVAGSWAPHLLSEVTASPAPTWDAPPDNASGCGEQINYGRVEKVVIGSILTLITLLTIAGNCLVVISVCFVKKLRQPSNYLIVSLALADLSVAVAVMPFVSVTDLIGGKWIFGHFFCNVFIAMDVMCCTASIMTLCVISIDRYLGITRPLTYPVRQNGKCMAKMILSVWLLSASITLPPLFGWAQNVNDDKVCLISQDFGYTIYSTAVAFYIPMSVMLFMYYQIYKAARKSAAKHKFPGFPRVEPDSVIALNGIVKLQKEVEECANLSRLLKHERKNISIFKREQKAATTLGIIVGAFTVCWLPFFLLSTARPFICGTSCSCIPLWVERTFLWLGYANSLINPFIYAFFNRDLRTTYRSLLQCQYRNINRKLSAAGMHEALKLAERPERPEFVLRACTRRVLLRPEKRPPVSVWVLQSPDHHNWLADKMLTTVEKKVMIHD
D(2) dopamine receptor, sequence (P61169 whole entry): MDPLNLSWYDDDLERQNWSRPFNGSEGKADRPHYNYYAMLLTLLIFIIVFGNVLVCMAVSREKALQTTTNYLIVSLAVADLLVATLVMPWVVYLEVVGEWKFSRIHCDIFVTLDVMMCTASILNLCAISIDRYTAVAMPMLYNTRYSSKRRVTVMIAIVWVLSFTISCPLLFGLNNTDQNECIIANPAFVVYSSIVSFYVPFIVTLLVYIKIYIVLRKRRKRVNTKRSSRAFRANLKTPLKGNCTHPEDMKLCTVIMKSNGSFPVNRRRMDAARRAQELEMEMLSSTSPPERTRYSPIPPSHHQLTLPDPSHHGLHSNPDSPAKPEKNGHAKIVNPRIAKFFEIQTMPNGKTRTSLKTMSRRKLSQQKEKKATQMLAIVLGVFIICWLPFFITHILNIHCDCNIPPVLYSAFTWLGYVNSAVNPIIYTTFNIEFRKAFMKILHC

SMILES: CC1(C)CC(=O)N(C2CCC(N3CCN(c4cccc(C(F)(F)F)c4)CC3)CC2)C(=O)C1 (stereo not given)
- Activity [1]: 113.3 s
- Activity [2]: 212
- Activity [3]: 150.4 s
- Activity [4]: 4.4
- Activity [5]: 98.2 s
- pKi [6]: 6.66
- Activity [7]: 211.7
- Activity [8]: 4.6
- Activity [9]: 4.6
- Activity [10]: 630.1
- Activity [11]: 535.3
- pKi [12]: 6.57

SMILES: O=C1CCCC(=O)N1C1CCC(N2CCN(c3cccc(C(F)(F)F)c3)CC2)CC1 (trans isomer)
- Activity [13]: 3.9
- Activity [14]: 1.3
- Activity [2]: 208.2
- deltaT [15]: -1.3 °C
- Activity [16]: 2.4
- pKi [6]: 5.92
- deltaT [17]: -1.5 °C
- Activity [7]: 121.6
- pKi [18]: < 5.30
- Activity [9]: 4.2
- deltaT [19]: -1.2 °C
- Activity [20]: 2.6
- Activity [21]: 3.9
- deltaT [22]: -0.5 °C
- Activity [10]: 537.7
- Activity [23]: 3
- deltaT [24]: -0.7 °C
- Activity [25]: 128.3 s
- Activity [11]: 374.3
- deltaT [26]: -1.5 °C
- pKi [27]: 8.59
- Activity [28]: 77.7 s
- deltaT [29]: -0.5 °C
- pKi [12]: 7.07
- Activity [30]: 70.1 s
- deltaT [31]: -0.3 °C
- deltaT [32]: -1.2 °C
- deltaT [33]: -1.6 °C

SMILES: CN(C)CCCN1c2ccccc2CCc2ccccc21 [IMIPRAMINE]
- Activity [34]: 625.3
- Activity [35]: 149.1 s
- Activity [36]: 876.8
- Activity [37]: 107.8 s
- Activity [38]: 314.9
